Data set [1] deals with T1, Oxysterols receptor LXR-alpha (Homo sapiens, UniProt Q13133).
T1 sequence (Q13133 whole entry): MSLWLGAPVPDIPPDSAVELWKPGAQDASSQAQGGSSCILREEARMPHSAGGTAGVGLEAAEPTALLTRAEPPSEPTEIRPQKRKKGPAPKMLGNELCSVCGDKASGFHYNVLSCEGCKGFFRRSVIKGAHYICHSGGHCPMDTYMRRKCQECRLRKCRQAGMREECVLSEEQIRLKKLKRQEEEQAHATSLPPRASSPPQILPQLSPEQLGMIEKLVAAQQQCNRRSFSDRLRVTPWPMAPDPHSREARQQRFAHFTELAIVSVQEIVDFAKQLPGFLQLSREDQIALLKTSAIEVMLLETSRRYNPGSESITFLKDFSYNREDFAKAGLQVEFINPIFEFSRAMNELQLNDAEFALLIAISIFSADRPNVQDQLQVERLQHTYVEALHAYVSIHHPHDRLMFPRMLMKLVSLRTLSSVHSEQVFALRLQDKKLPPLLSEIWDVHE
Kind of data set: Transactivational agonist activity at human LXRalpha transfected in HEK293 cells coexpressing CMX-Gal4N-SRC1 assessed as SRC1 recruitment at 10 uM after 16 hrs by mammalian two-hybrid assay. The class given is cell-based. To be noted: hek293, 16 h. The procedure, abridged: (§1)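 Mammalian two-hybrid in HEK293 cells by calcium phosphate cotransfection: CMX-VP16N-hLXRα, Gal4N-fused SRC1, DRIP205, NCoR or SMRT (15 ng), tk-MH100×4-luc (50 ng) and CMX-β-gal (10 ng). Compound or DMSO added 8 h after transfection for 16 h. Luciferase was normalized to β-galactosidase, in triplicate.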

The target in data set [2] is T2, Retinoic acid receptor RXR-alpha (Homo sapiens) (UniProt P19793).
T2 sequence (whole entry): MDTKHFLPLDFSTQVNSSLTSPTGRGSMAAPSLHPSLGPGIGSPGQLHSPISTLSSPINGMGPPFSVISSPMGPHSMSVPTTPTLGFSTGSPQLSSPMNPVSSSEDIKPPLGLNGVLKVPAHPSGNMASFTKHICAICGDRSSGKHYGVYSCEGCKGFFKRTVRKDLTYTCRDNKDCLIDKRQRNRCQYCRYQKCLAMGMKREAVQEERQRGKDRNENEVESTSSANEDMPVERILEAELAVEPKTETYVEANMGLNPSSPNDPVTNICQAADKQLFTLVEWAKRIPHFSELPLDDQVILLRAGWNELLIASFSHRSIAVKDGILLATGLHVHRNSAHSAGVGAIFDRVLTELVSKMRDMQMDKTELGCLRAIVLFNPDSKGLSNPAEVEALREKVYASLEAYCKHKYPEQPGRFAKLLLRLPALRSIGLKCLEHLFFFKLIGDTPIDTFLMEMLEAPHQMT
As to the kind of experiment: Agonist activity at human Gal4-fused RXRalpha assessed as luciferase activity at 0.1 to 10 uM by reporter gene assay. It counts as functional.

The target in data set [3] is T1, Oxysterols receptor LXR-alpha. As to the kind of experiment: Transactivational agonist activity at human LXRalpha transfected in HEK293 cells coexpressing CMX-Gal4N-DRIP205 assessed as DRIP205 recruitment at 10 uM after 16 hrs by mammalian two-hybrid assay. It counts as cell-based. To be noted: hek293, 16 h. The procedure, abridged:
as §1

Calls of active or inactive are those of the source. The rule behind the calls is not given here.

For the compound `C=C1c2ccccc2C(=O)N(C)c2ccc(CC)cc21`, the Activity result in data set [1] and in data set [3] was “Non-toxic” each time. Besides, the result in data set [2] was inactive.
